Reference: ChEMBL document CHEMBL1821622, “Thiazole- and imidazole-containing peptidomimetic inhibitors of protein farnesyltransferase” (Bioorg Med Chem Lett, 2011)
Each block holds one compound with its values, some of them ahead of it. The source made the active and inactive calls. The calls are words filed in the database; no cut-off is given here.

What was measured:
[1] = (§1) Inhibition of cell proliferation in RASMC cells after 72 hrs by Coulter Counter method; format: functional, cell-based, Rattus norvegicus
How it was run: (§2)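 Rat aortic SMCs were seeded at 2 × 10^5 cells per 35 mm dish in DMEM with 10% FCS. Cells were counted after trypsinization. DMSO was at most 0.5% final. IC50 came from linear regression of log concentration vs logit.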

RASMC [2] = assay: Inhibition of rat Ftase in RASMC cells assessed as reduction in Ras prenylation at 2 uM after 72 hrs by Western blot analysis; format: cell-based
How it was run: (§3)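 Rat SMCs were seeded at 4 × 10^5 per 60 mm dish and taken through the same serum arrest and restimulation as the proliferation assay, with 72 h exposure. Cells were lysed for 30 min on ice in Tris pH 7.5/NaCl/NP-40 buffer with inhibitors and cleared at 15,000g. Protein was measured by BCA. Lysates were run on reducing SDS-PAGE and immunoblotted with anti-Ras (RAS10) using ECL. The slower band is unprenylated Ras; the faster band is prenylated Ras.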

[3] = (§4) Inhibition of rat recombinant FTase using Dansyl-Gly-Cys-Val-Leu-Ser-OH peptide and farnesyl-pyrophosphate substrates measured every 15 seconds for 5 mins by fluorescent assay
Rattus norvegicus = organism: Rattus norvegicus; assay: as §4
RASMC [4] = assay: as §1; format: functional, cell-based; conditions: Rattus norvegicus; how it was run: as §2
RASMC [5] = assay: Inhibition of rat Ftase in RASMC cells assessed as reduction of Ras prenylation at 50 to 100 uM after 72 hrs by Western blot analysis relative to control; format: cell-based; how it was run: as §3
[6] = Rattus norvegicus, RASMC, 72 h, read-out: IC50

SMILES: CSCC[C@H](NC(=O)c1ccc(NC(=O)CCc2csc(S)n2)cc1-c1ccccc1C)C(=O)OC(C)C
IC50 [1, 6]: 25 µM

SMILES: CCC(C)(C)C(=O)O[C@H]1C[C@@H](C)C=C2C=C[C@H](C)[C@H](CC[C@@H]3C[C@@H](O)CC(=O)O3)[C@H]21
inhibition (RASMC [2]): Active

SMILES: CSCC[C@H](NC(=O)c1ccc(NC(=O)CCc2c[nH]c(S)n2)cc1-c1ccccc1C)C(=O)OC(C)C
IC50 [1, 6]: 34 µM

IC50 ([3]; read-out: IC50): 0.049 µM
inhibition (Rattus norvegicus): Dose-dependent effect
SMILES: CSCC[C@H](NC(=O)c1ccc(NC(=O)Cc2csc(N)n2)cc1-c1ccccc1C)C(=O)O
inhibition (RASMC [4]): Dose-dependent effect
inhibition (RASMC [5]): Dose-dependent effect

SMILES: CSCC[C@H](NC(=O)c1ccc(NC(=O)Cc2csc(SC)n2)cc1-c1ccccc1C)C(=O)OC(C)C
IC50 ([1]; rasmc): Not Active

SMILES: CSCC[C@H](NC(=O)c1ccc(NC(=O)Cc2csc(S)n2)cc1-c1ccccc1C)C(=O)OC(C)C
IC50 [1, 6]: 21 µM

IC50 ([3]; read-out: IC50): 0.122 µM
SMILES: CSCC[C@H](NC(=O)c1ccc(NC(=O)Cc2c[nH]c(S)n2)cc1-c1ccccc1C)C(=O)O

SMILES: CSCC[C@H](NC(=O)c1ccc(NC(=O)CCc2csc(SC)n2)cc1-c1ccccc1C)C(=O)OC(C)C
IC50 ([1]; rasmc): Not Active

SMILES: CSCC[C@H](NC(=O)c1ccc(NC(=O)Cc2csc(N)n2)cc1-c1ccccc1C)C(=O)OC(C)C
IC50 [1, 6]: 107 µM

IC50 ([3]; read-out: IC50): 0.526 µM
SMILES: CSCC[C@H](NC(=O)c1ccc(NC(=O)CCc2csc(S)n2)cc1-c1ccccc1C)C(=O)O

SMILES: CSCC[C@H](NC(=O)c1ccc(NC(=O)CCc2csc(N)n2)cc1-c1ccccc1C)C(=O)OC(C)C
IC50 ([1]; rasmc): Not Active

IC50 [3]: Not Active
SMILES: CSCC[C@H](NC(=O)c1ccc(NC(=O)Cc2csc(SC)n2)cc1-c1ccccc1C)C(=O)O

IC50 ([3]; read-out: IC50): 0.39 µM
SMILES: CSCC[C@H](NC(=O)c1ccc(NC(=O)CCc2csc(N)n2)cc1-c1ccccc1C)C(=O)O

IC50 [3]: Not Active
SMILES: CSCC[C@H](NC(=O)c1ccc(NC(=O)CCc2c[nH]c(S)n2)cc1-c1ccccc1C)C(=O)O

SMILES: CSCC[C@H](NC(=O)c1ccc(NC(=O)Cc2c[nH]c(S)n2)cc1-c1ccccc1C)C(=O)OC(C)C
IC50 [1, 6]: 226 µM

IC50 ([3]; read-out: IC50): 0.009 µM
SMILES: CSCC[C@H](NC(=O)c1ccc(NC[C@@H](N)CS)cc1-c1ccccc1)C(=O)O

IC50 ([3]; read-out: IC50): 0.538 µM
SMILES: CSCC[C@H](NC(=O)c1ccc(NC(=O)Cc2csc(S)n2)cc1-c1ccccc1C)C(=O)O

IC50 ([3]; read-out: IC50): 0.415 µM
SMILES: CSCC[C@H](NC(=O)c1ccc(NC(=O)CCc2csc(SC)n2)cc1-c1ccccc1C)C(=O)O
